Values after ≈ are worked out from the molar mass of the structure shown.
How the values were obtained:
Staphylococcus aureus [1] = test: Antimicrobial activity against Panton-valentine leucocidin-positive community-acquired methicillin-resistant Staphylococcus aureus N4090440 infected in human THP-1 cells assessed as change in bacterial count after 24 hrs at pH 7.4; assay type: functional, organism-based; conditions: N4090440, THP-1, 24 h
Method in brief: (§1)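 THP-1 human macrophages infected with S. aureus (postphagocytosis inoculum 1.5 × 10^6 to 3.0 × 10^6 CFU/mg cell protein), then incubated 24 h with increasing extracellular antibiotic concentrations. Change in log10 CFU/mg cell protein from the postphagocytosis inoculum, n = 3. Hill function fitted on log-transformed data. Low-concentration value (E0) and high-concentration value (Emax) are extrapolated. Where a pH is given, concentrations are expressed as multiples of the broth MIC at that pH.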

Staphylococcus aureus [2] = test: Bacteriostatic activity against Panton-valentine leucocidin-positive community-acquired methicillin-resistant Staphylococcus aureus NRS192 infected in human THP-1 cells assessed as change in bacterial count after 24 hrs at pH 5.5; assay type: functional
Method in brief: (§2)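 THP-1 macrophages infected as described previously, with a postphagocytosis inoculum of 1.5 × 10⁶ to 3.0 × 10⁶ CFU/mg cell protein. Cells were exposed 24 h to increasing extracellular antibiotic concentrations. Response is the change in log10 CFU/mg protein from the inoculum (n = 3), fitted to a Hill function. E0 and Emax were extrapolated to infinitely low and high concentrations. EC50 and static concentration (graphical interpolation) are expressed as multiples of the broth MIC at pH 5.5 or 7.4.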

Staphylococcus aureus [3] = test: Antimicrobial activity against Panton-valentine leucocidin-positive community-acquired methicillin-resistant Staphylococcus aureus NRS192 infected in human THP-1 cells assessed as bacterial count per mg of cell protein at high extracellular compound concentration after 24 hrs; assay type: functional; method in brief: as §1
Staphylococcus aureus [4] = test: Antimicrobial activity against hospital-acquired vancomycin-intermediate Staphylococcus aureus NRS126 infected in human THP-1 cells assessed as bacterial count per mg of cell protein at low extracellular compound concentration after 24 hrs; assay type: functional
Method in brief: (§3)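 Human THP-1 macrophage-like cells were infected with S. aureus to a postphagocytosis inoculum of 1.5 × 10^6 to 3.0 × 10^6 CFU/mg cell protein. Cells were then exposed 24 h to increasing extracellular antibiotic concentrations. Response was the log10 CFU change per mg protein from the postphagocytosis inoculum, n = 3. A Hill function was fitted on log-transformed axes. E0 and Emax were extrapolated to infinitely low and high concentrations. Cs was read by graphical interpolation. Concentrations were expressed as multiples of the broth MIC at pH 5.5 or pH 7.4.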

Staphylococcus aureus [5] = test: Antimicrobial activity against hospital-acquired vancomycin-intermediate Staphylococcus aureus NRS126 infected in human THP-1 cells assessed as bacterial count per mg of cell protein at high extracellular compound concentration after 24 hrs at pH 7.4; assay type: functional; method in brief: as §2
Staphylococcus aureus [6] = test: Bacteriostatic activity against hospital-acquired vancomycin-intermediate Staphylococcus aureus NRS18 infected in human THP-1 cells assessed as change in bacterial count after 24 hrs at pH 7.4; assay type: functional; method in brief: as §3
Staphylococcus aureus [7] = test: Antimicrobial activity against methicillin-susceptible Staphylococcus aureus […] infected in human THP-1 cells assessed as change in bacterial count after 24 hrs; assay type: functional, organism-based; conditions: THP-1, 24 h; method in brief: as §2
Staphylococcus aureus [8] = test: Antimicrobial activity against hospital-acquired methicillin-resistant Staphylococcus aureus ATCC 33591 infected in human THP-1 cells assessed as change in bacterial count after 24 hrs; assay type: functional, organism-based; conditions: ATCC 33591, THP-1, 24 h; method in brief: as §2
Staphylococcus aureus [9] = test: Antimicrobial activity against hospital-acquired vancomycin-resistant Staphylococcus aureus VRS1 infected in human THP-1 cells assessed as change in bacterial count after 24 hrs; assay type: functional, cell-based; conditions: VRS1, THP-1, 24 h; method in brief: as §2
Staphylococcus aureus [10] = test: Antimicrobial activity against methicillin-susceptible Staphylococcus aureus NRS52 infected in human THP-1 cells assessed as bacterial count per mg of cell protein at high extracellular compound concentration after 24 hrs at pH 7.4; assay type: functional; method in brief: as §3
Staphylococcus aureus [11] = test: Antimicrobial activity against Panton-valentine leucocidin-positive community-acquired methicillin-resistant Staphylococcus aureus NRS192 infected in human THP-1 cells assessed as change in bacterial count after 24 hrs at pH 7.4; assay type: functional, organism-based; conditions: NRS192, THP-1, 24 h; method in brief: as §1
Staphylococcus aureus [12] = test: Antimicrobial activity against hospital-acquired vancomycin-intermediate Staphylococcus aureus NRS18 infected in human THP-1 cells assessed as bacterial count per mg of cell protein at high extracellular compound concentration after 24 hrs at pH 5.5; assay type: functional; method in brief: as §3
Staphylococcus aureus [13] = test: Antimicrobial activity against methicillin-susceptible Staphylococcus aureus […] infected in human THP-1 cells assessed as change in bacterial count after 24 hrs at pH 7.4; assay type: functional, organism-based; conditions: THP-1, 24 h; method in brief: as §2
Staphylococcus aureus [14] = test: Antimicrobial activity against hospital-acquired methicillin-resistant Staphylococcus aureus […] infected in human THP-1 cells assessed as change in bacterial count after 24 hrs at pH 5.5; assay type: functional, organism-based; conditions: THP-1, 24 h; method in brief: as §2
Staphylococcus aureus [15] = test: Antimicrobial activity against hospital-acquired vancomycin-intermediate Staphylococcus aureus NRS18 infected in human THP-1 cells assessed as change in bacterial count after 24 hrs; assay type: functional, organism-based; conditions: NRS18, THP-1, 24 h; method in brief: as §2
Staphylococcus aureus [16] = test: Bacteriostatic activity against methicillin-susceptible Staphylococcus aureus ATCC 25923 infected in human keratinocytes assessed as change in bacterial count after 24 hrs; assay type: functional
Method in brief: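 Primary human skin keratinocytes were grown in defined keratinocyte serum-free medium and infected with S. aureus to 1.5 × 10^6 to 3.0 × 10^6 CFU/mg cell protein. Cells were exposed 24 h to increasing extracellular concentrations. Response was the log10 CFU change from the postphagocytosis inoculum, fitted by a Hill equation with slope 1. Cs is the concentration giving CFU equal to the original inoculum, found by graphical interpolation.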

Staphylococcus aureus [17] = test: Antimicrobial activity against Panton-valentine leucocidin-positive community-acquired methicillin-resistant Staphylococcus aureus NRS192 infected in human THP-1 cells assessed as change in bacterial count after 24 hrs; assay type: functional, organism-based; conditions: NRS192, THP-1, 24 h; method in brief: as §1
Staphylococcus aureus [18] = test: Antimicrobial activity against Panton-valentine leucocidin-positive community-acquired methicillin-resistant Staphylococcus aureus STA 228 infected in human THP-1 cells assessed as change in bacterial count after 24 hrs at pH 5.5; assay type: functional, organism-based; conditions: STA 228, THP-1, 24 h; method in brief: as §1
Staphylococcus aureus [19] = test: Antimicrobial activity against methicillin-resistant Staphylococcus aureus ATCC 33591 infected in human keratinocytes assessed as bacterial count per mg of cell protein at high extracellular compound concentration after 24 hrs; assay type: functional
Method in brief: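 Primary human skin keratinocytes were grown in defined keratinocyte serum-free medium, infected with a postphagocytosis inoculum of 1.5 × 10⁶ to 3.0 × 10⁶ CFU/mg cell protein, then exposed 24 h to increasing extracellular antibiotic concentrations. Change in log10 CFU/mg protein from the inoculum was fitted to a Hill equation with slope 1. E0 and Emax were extrapolated to infinitely low and high concentrations, in total drug mg/liter.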

Staphylococcus aureus [20] = test: Antimicrobial activity against methicillin-susceptible Staphylococcus aureus NRS52 infected in human THP-1 cells assessed as bacterial count per mg of cell protein at high extracellular compound concentration after 24 hrs; assay type: functional; method in brief: as §2
Staphylococcus aureus [21] = test: Antimicrobial activity against Panton-valentine leucocidin-positive community-acquired methicillin-resistant Staphylococcus aureus N4090440 infected in human THP-1 cells assessed as change in bacterial count after 24 hrs at pH 5.5; assay type: functional, organism-based; conditions: N4090440, THP-1, 24 h; method in brief: as §1
Staphylococcus aureus [22] = test: Bacteriostatic activity against hospital-acquired vancomycin-intermediate Staphylococcus aureus NRS126 infected in human THP-1 cells assessed as change in bacterial count after 24 hrs at pH 7.4; assay type: functional; method in brief: as §2

## Nc1nc(/C(=N/O)C(=O)N[C@@H]2C(=O)N3C(C(=O)O)=C(/C=C4\CCN([C@@H]5CCNC5)C4=O)CS[C@H]23)ns1 [CEFTOBIPROLE]
Staphylococcus aureus [1]
  EC50: 0.33 ×MIC
Staphylococcus aureus [2]
  Activity: 1.45 × MIC
Staphylococcus aureus [3]
  log10cfu: -0.89
Staphylococcus aureus [4]
  log10cfu: 3.02
Staphylococcus aureus [5]
  log10cfu: -0.99
Staphylococcus aureus [6]
  Activity: 0.74 mg/L
Staphylococcus aureus [7]
  EC50: 0.07 µg/mL (≈ 0.131 µM)
Staphylococcus aureus [8]
  EC50: 0.27 µg/mL (≈ 0.505 µM)
Staphylococcus aureus [9]
  EC50: 0.25 µg/mL (≈ 0.468 µM)
Staphylococcus aureus [10]
  log10cfu: -1.04
Staphylococcus aureus [11]
  EC50: 0.33 ×MIC
Staphylococcus aureus [12]
  log10cfu: 1.01
Staphylococcus aureus [13]
  EC50: 0.2 × MIC
Staphylococcus aureus [14]
  EC50: 0.77 ×MIC
Staphylococcus aureus [15]
  EC50: 0.26 µg/mL (≈ 0.486 µM)
Staphylococcus aureus [16]
  Activity: 0.91 mg/L
Staphylococcus aureus [17]
  EC50: 0.7 µg/mL (≈ 1.31 µM)
Staphylococcus aureus [18]
  EC50: 0.54 × MIC
Staphylococcus aureus [19]
  log10cfu: -1.14
Staphylococcus aureus [20]
  log10cfu: -1.01
Staphylococcus aureus [21]
  EC50: 0.54 × MIC
Staphylococcus aureus [22]
  Activity: 0.74 ×MIC
